Blank lines part the entries; values can stand above or below the molecule they belong to.
Experiments:
Enterococcus faecalis [1] = assay: Percent inhibition of D-Alanine-D-Alanine Ligase at 10e-3 M of the compound
In short: (§1)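 Enzyme was a 50% ammonium sulphate fraction from sonicated Streptococcus faecalis ATCC 8043 extract (0.38 units/mg). Inhibitor was preincubated 40 min at room temperature with enzyme, 0.008 M MgCl2, 0.01 M KCl and 0.05 M Tris-Cl pH 7.9. Then 0.005 M ATP and 0.005 M (14C-1)-D-alanine were added and the mix held 30 min at 37 °C. Radiolabelled product was resolved by silica TLC and integrated.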

Enterococcus faecalis [2] = assay: Percent inhibition of DAla-DAla Ligase at 10e -3 M of the compound; in short: as §1
[3] = Inhibition of DAla-DAla Ligase by the compound; set-up: species or system Enterococcus faecalis; in short: as §1
Enterococcus faecalis [4] = assay: Percent inhibition of DAla-DAla Ligase at 10e-3 M of the compound; in short: as §1
[5] = Inhibition of DAla-DAla Ligase at 10e -3 M of the compound; set-up: species or system Enterococcus faecalis; in short: as §1
[6] = Inhibition of D-Alanine-D-Alanine Ligase Ligase by the compound; set-up: species or system Enterococcus faecalis; in short: as §1

SMILES: C[C@@H](N)C(=O)CP(=O)(O)O
- Ki [3]: 510 µM
- inhibition (Enterococcus faecalis [4]): 71%

SMILES: C[C@@H](N)P(=O)(O)O
- IC50 [5]: 930 µM

SMILES: C[C@@H](N)C(=O)NP(=O)(O)O
- inhibition (Enterococcus faecalis [2]): 85%
- Ki [3]: 50 µM

SMILES: NC(CCC(=O)CP(=O)(O)O)C(=O)O (centres undefined)
- Ki [6]: 500 µM

SMILES: C[C@H](N)C(=O)CP(=O)(O)O
- inhibition (Enterococcus faecalis [1]): 14%

SMILES: C[C@@H](N)C(=O)CCP(=O)(O)O
- inhibition (Enterococcus faecalis [1]): 10%

Further lines, results first:

- inhibition (Enterococcus faecalis [1]): 25%
SMILES: C[C@@H](N)C(O)CP(=O)(O)O (some centres undefined)

- inhibition (Enterococcus faecalis [1]): 32%
SMILES: C[C@@H](N)C(O)C(O)P(=O)(O)O (some centres undefined)

- inhibition (Enterococcus faecalis [2]): 24%
SMILES: C[C@@H](N)/C=C/P(=O)(O)O

- inhibition (Enterococcus faecalis [1]): 18%
SMILES: CC(C(=O)[C@@H](C)N)P(=O)(O)O (some centres undefined)

- Ki [3]: 250 µM
SMILES: N[C@@H]1CONC1=O [CYCLOSERINE]

- inhibition (Enterococcus faecalis [1]): 26%
SMILES: CC[C@@H](N)C(=O)CP(=O)(O)O

Source: ChEMBL document CHEMBL1124562, “(3-Amino-2-oxoalkyl)phosphonic acids and their analogues as novel inhibitors of D-alanine:D-alanine ligase” (J Med Chem, 1989)
